Consider 26 molecules from ChEMBL document CHEMBL1126594, “Studies directed toward the design of orally active renin inhibitors. 1. Some factors influencing the absorption of small peptides” (J Med Chem, 1993).

The target of one data set is T1, Renin (Homo sapiens, UniProt P00797).
T1 sequence (P00797 whole entry): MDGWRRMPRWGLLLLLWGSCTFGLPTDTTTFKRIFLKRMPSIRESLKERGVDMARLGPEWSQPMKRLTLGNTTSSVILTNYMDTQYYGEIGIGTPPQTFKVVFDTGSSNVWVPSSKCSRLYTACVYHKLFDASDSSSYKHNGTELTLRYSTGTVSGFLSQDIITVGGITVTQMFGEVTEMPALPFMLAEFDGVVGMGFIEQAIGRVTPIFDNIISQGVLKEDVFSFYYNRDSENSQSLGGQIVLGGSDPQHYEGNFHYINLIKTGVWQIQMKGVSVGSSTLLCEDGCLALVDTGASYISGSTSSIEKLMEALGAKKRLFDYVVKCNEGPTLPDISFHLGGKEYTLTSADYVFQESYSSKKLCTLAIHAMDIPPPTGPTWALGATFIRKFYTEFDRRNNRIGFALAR
The experiment in a line: Inhibition of human plasma renin at pH 7.4. The format is cell-free. The essentials:
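Human plasma renin, pH 7.4; IC50 determined by the previously described method.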

The nature of data set [1]: Plasma level by the renin inhibition assay from samples taken at 10 minutes from systemic circulation by administering 10 mg/kg intraduodenally to the rat.
The nature of data set [2]: Plasma level by the renin inhibition assay from samples taken at 30 minutes from systemic circulation by administering 10 mg/kg intraduodenally to the rat.
The nature of data set [3]: Plasma level by the renin inhibition assay from samples taken at 30 minutes from portal circulation by administering 10 mg/kg intraduodenally to the rat.
Data set [4] in a line: Plasma level by the renin inhibition assay from samples taken at 10 minutes from portal circulation by administering 10 mg/kg intraduodenally to the rat.
Data set [5] is described as follows: Partition coefficient (logD7.4). The following applies: octanol/water, pH 7.4.

Structures are written as SMILES. A value given as a limit tells only on which side of the number the result lay.

As a reminder, the IC50 is the concentration that gives 50% inhibition. Low values mean greater potency, high ones weaker potency. By logD is commonly meant lipophilicity at a set pH, counting ionised and neutral species. Low values mean lower lipophilicity, high ones higher lipophilicity.

In turn, `CC(C)C[C@H](O)[C@H](O)[C@H](CC1CCCCC1)NC(=O)[C@H](Cc1c[nH]cn1)NC(=O)[C@@H](CC(=O)N1CCN(C)CC1)Cc1ccccc1` displayed an IC50 against Renin of 5.4 nM. In addition, the concentration at 10 min was 63 ng/mL in data set [1] and 67 ng/mL in data set [4]. Moreover, the concentration at 0.5 h came to 40 ng/mL in data set [2] and 30 ng/mL in data set [3]. Moreover, the logD in data set [5] is 1.66.

At Renin, `CCN1C[C@@H]([C@H](O)[C@H](CC2CCCCC2)NC(=O)[C@H](Cc2c[nH]cn2)NC(=O)[C@H](Cc2ccc(OC)cc2)NC(=O)CC(C)(C)N)OC1=O` had an IC50 of 17 nM. Also, the concentration at 10 min is 93 ng/mL in data set [1] and 140 ng/mL in data set [4]. Moreover, the concentration at 0.5 h was 110 ng/mL in data set [2] and 250 ng/mL in data set [3].

Consider `COc1ccc(C[C@H](NC(=O)N2CCN(C)CC2)C(=O)N[C@@H](Cc2cscn2)C(=O)N[C@@H](CC2CCCCC2)[C@@H](O)[C@@H](O)CC(C)C)cc1`, for which the IC50 at Renin worked out at 120 nM.

On Renin, `COc1ccc(C[C@H](NC(=O)C2CCN(C)CC2)C(=O)N[C@@H](Cc2cscn2)C(=O)N[C@@H](CC2CCCCC2)[C@@H](O)[C@@H](O)CC(C)C)cc1` came in with an IC50 of 170 nM. Further, the concentration at 10 min in data set [1] was determined as 160 ng/mL; in data set [4], 1200 ng/mL. Besides, the concentration at 0.5 h in data set [2] was determined as 90 ng/mL; in data set [3] it was 770 ng/mL. Moreover, the logD in data set [5] worked out at 3.03.

Molecule `CON(C)C[C@H](NC(=O)[C@@H](CC(=O)N1CCOCC1)Cc1ccccc1)C(=O)N[C@@H](CC1CCCCC1)[C@@H](O)[C@@H](O)CC(C)C` had an IC50 against Renin of 88 nM. The results for the concentration at 10 min in data set [1] and in data set [4] were 340 ng/mL and 3500 ng/mL, respectively. The concentration at 0.5 h in data set [2] came to 170 ng/mL; in data set [3] it was 1400 ng/mL. This molecule showed a logD in data set [5] of more than 4.6.

As for `CC(C)C[C@H](O)[C@H](O)[C@H](CC1CCCCC1)NC(=O)[C@H](CN(C)C)NC(=O)[C@@H](CC(=O)N1CCOCC1)Cc1ccccc1`, the IC50 against Renin was determined as 210 nM. That is a sub-micromolar value.

The molecule `CC(C)C[C@H](O)[C@H](O)[C@H](CC1CCCCC1)NC(=O)[C@H](Cn1ccnc1)NC(=O)[C@@H](CC(=O)N1CCOCC1)Cc1ccccc1` returned an IC50 against Renin of 93 nM. For the same molecule, the logD in data set [5] worked out at 3.79.

`COc1ccc(C[C@H](NC(=O)CC(C)(C)N)C(=O)N[C@@H](Cc2cnc[nH]2)C(=O)N[C@@H](CC2CCCCC2)[C@@H](O)[C@@H](O)CC(C)C)cc1`: the concentration at 10 min in data set [1] was 170 ng/mL; in data set [4], 1100 ng/mL. Also, the concentration at 0.5 h in data set [2] came out at 82 ng/mL; in data set [3] it was 540 ng/mL.

Turning to `CC(C)C[C@H](O)[C@H](O)[C@H](CC1CCCCC1)NC(=O)[C@H](Cc1c[nH]cn1)NC(=O)[C@@H](CC(=O)N1CCOCC1)Cc1ccccc1`, at Renin, 1.6 nM corresponded to half-maximal inhibition (IC50). Further, the concentration at 10 min was found to be 13 ng/mL in data set [1] and 190 ng/mL in data set [4]. Further, the concentration at 0.5 h worked out at 11 ng/mL in data set [2] and 170 ng/mL in data set [3]. The logD in data set [5] is 3.51.

The molecule `CC(C)C[C@H](O)[C@H](O)[C@H](CC1CCCCC1)NC(=O)[C@H](Cn1cccn1)NC(=O)[C@@H](CC(=O)N1CCN(C)CC1)Cc1ccccc1` had an IC50 at Renin of 18 nM. Further, the values for the concentration at 10 min in data set [1] and in data set [4] were 86 ng/mL and 2000 ng/mL, respectively. Moreover, the concentration at 0.5 h was 140 ng/mL in data set [2] and 2300 ng/mL in data set [3]. In data set [5], this molecule displayed a logD of 4.39.

Take `CC(C)C[C@H](O)[C@H](O)[C@H](CC1CCCCC1)NC(=O)[C@H](CN=[N+]=[N-])NC(=O)[C@@H](CC(=O)N1CCOCC1)Cc1ccccc1`: at Renin, half-maximal inhibition (IC50) required 11 nM. The logD in data set [5] came to 4.1.

On Renin, `CC(C)C[C@H](O)[C@H](O)[C@H](CC1CCCCC1)NC(=O)[C@H](Cc1cn(C)cn1)NC(=O)[C@@H](CC(=O)N1CCOCC1)Cc1ccccc1` registered an IC50 of 110 nM. Further, the concentration at 10 min is 470 ng/mL in data set [1] and 4900 ng/mL in data set [4]. For the same molecule, the values for the concentration at 0.5 h in data set [2] and in data set [3] were 320 ng/mL and 3300 ng/mL, respectively. The molecule also returned a logD in data set [5] of 3.71.

`CCN1C[C@@H]([C@H](O)[C@H](CC2CCCCC2)NC(=O)[C@H](Cc2cc[nH]n2)NC(=O)[C@@H](CC(=O)N2CCOCC2)Cc2ccccc2)OC1=O`: the concentration at 10 min in data set [1] amounted to 7 ng/mL; in data set [4], 28 ng/mL. Moreover, the concentration at 0.5 h in data set [2] is 7 ng/mL; in data set [3], 58 ng/mL. This molecule displayed a logD in data set [5] of 2.49.

With `COc1ccc(C[C@H](NC(=O)CC(C)(C)N)C(=O)N[C@@H](Cc2cccs2)C(=O)N[C@@H](CC2CCCCC2)[C@@H](O)[C@@H](O)CC(C)C)cc1`, half-maximal inhibition on Renin (IC50) was put at 85 nM. Also, the concentration at 10 min in data set [1] came out at 9 ng/mL; in data set [4], 23 ng/mL. In addition, the concentration at 0.5 h in data set [2] stood at 6 ng/mL; in data set [3], 23 ng/mL.

In turn, `CCCC[C@H](NC(=O)[C@@H](CC(=O)N1CCN(C)CC1)Cc1ccccc1)C(=O)N[C@@H](CC1CCCCC1)[C@@H](O)[C@@H](O)CC(C)C` showed a half-inhibitory concentration (IC50) at Renin of 25 nM. Besides, the concentration at 10 min in data set [1] came out at 260 ng/mL; in data set [4], 3200 ng/mL. The concentration at 0.5 h came out at 650 ng/mL in data set [2] and 4600 ng/mL in data set [3]. The same molecule returned a log distribution coefficient (logD) in data set [5] of more than 4.5.

In the case of `COc1ccc(C[C@H](NC(=O)CC(C)(C)N)C(=O)N[C@@H](Cc2cscn2)C(=O)N[C@@H](CC2CCCCC2)[C@@H](O)[C@@H](O)CC(C)C)cc1`, half-maximal inhibition at Renin (IC50) required 33 nM. For the same molecule, the concentration at 10 min came to 17 ng/mL in data set [1] and 93 ng/mL in data set [4]. Besides, the concentration at 0.5 h was determined as 13 ng/mL in data set [2] and 53 ng/mL in data set [3].

`CCN1C[C@@H]([C@H](O)[C@H](CC2CCCCC2)NC(=O)[C@H](Cc2cccs2)NC(=O)[C@H](Cc2ccc(OC)cc2)NC(=O)CC(C)(C)N)OC1=O`: on Renin, inhibition was half-maximal at 69 nM (IC50). Besides, the values for the concentration at 10 min in data set [1] and in data set [4] were 16 ng/mL and 13 ng/mL, respectively. For the same molecule, the concentration at 0.5 h came out at 32 ng/mL in data set [2] and 45 ng/mL in data set [3].

`CCN1C[C@@H]([C@H](O)[C@H](CC2CCCCC2)NC(=O)[C@H](Cc2cscn2)NC(=O)[C@H](Cc2ccc(OC)cc2)NC(=O)CC(C)(C)N)OC1=O` registered an IC50 against Renin of 39 nM. Further, the figures for the concentration at 10 min in data set [1] and in data set [4] were 83 ng/mL and 880 ng/mL, respectively. Further, the concentration at 0.5 h in data set [2] worked out at 24 ng/mL; in data set [3], 240 ng/mL.

As to `CC(C)C[C@H](NC(=O)[C@@H](CC(=O)N1CCN(C)CC1)Cc1ccccc1)C(=O)N[C@@H](CC1CCCCC1)[C@@H](O)[C@@H](O)CC(C)C`, the IC50 on Renin turned out to be 37 nM. Also, the concentration at 10 min in data set [1] was found to be 380 ng/mL; in data set [4] it was 880 ng/mL. Besides, the values for the concentration at 0.5 h in data set [2] and in data set [3] were 620 ng/mL and 1200 ng/mL, respectively.

In the case of `CCN1C[C@@H]([C@H](O)[C@H](CC2CCCCC2)NC(=O)[C@H](Cc2cnc[nH]2)NC(=O)[C@@H](CC(=O)N2CCOCC2)Cc2ccccc2)OC1=O`, the concentration at 10 min came out at 55 ng/mL in data set [1] and 280 ng/mL in data set [4]. Moreover, the concentration at 0.5 h in data set [2] amounted to 34 ng/mL; in data set [3], 390 ng/mL.

Molecule `CC(C)C[C@H](O)[C@H](O)[C@H](CC1CCCCC1)NC(=O)[C@H](Cc1cscn1)NC(=O)[C@H](Cc1ccccc1)N1CCOCC1` registered an IC50 at Renin of 1600 nM. The values for the concentration at 10 min in data set [1] and in data set [4] were 420 ng/mL and 2600 ng/mL, respectively. Also, the figures for the concentration at 0.5 h in data set [2] and in data set [3] were 890 ng/mL and 3300 ng/mL, respectively.

The molecule `CC(C)C[C@H](O)[C@H](O)[C@H](CC1CCCCC1)NC(=O)[C@H](Cc1cscn1)NC(=O)[C@@H](CC(=O)CN1CCOCC1)Cc1ccccc1` registered an IC50 on Renin of 25 nM. The figures for the concentration at 10 min in data set [1] and in data set [4] were 190 ng/mL and 2500 ng/mL, respectively. Besides, the values for the concentration at 0.5 h in data set [2] and in data set [3] were 380 ng/mL and 1800 ng/mL, respectively. In data set [5], this molecule gave a logD of 3.91.

Turning to `CC(C)C[C@H](O)[C@H](O)[C@H](CC1CCCCC1)NC(=O)[C@H](Cc1cscn1)NC(=O)[C@@H](CC(=O)N1CCN(C)CC1)Cc1ccccc1`, the IC50 against Renin came to 18 nM.

Regarding `CC(C)C[C@H](O)[C@H](O)[C@H](CC1CCCCC1)NC(=O)[C@H](Cc1ccn[nH]1)NC(=O)[C@@H](CC(=O)N1CCN(C)CC1)Cc1ccccc1`, the IC50 at Renin was found to be 2.8 nM. Also, the concentration at 10 min was 21 ng/mL in data set [1] and 53 ng/mL in data set [4]. The concentration at 0.5 h worked out at 22 ng/mL in data set [2] and 27 ng/mL in data set [3]. The logD in data set [5] came to 4.02.

Turning to `CC(C)C[C@H](O)[C@H](O)[C@H](CC1CCCCC1)NC(=O)[C@H](Cc1cccs1)NC(=O)[C@@H](CC(=O)N1CCN(C)CC1)Cc1ccccc1`, it took 110 nM to reach half-maximal inhibition against Renin (IC50).

Molecule `CC(C)C[C@H](O)[C@H](O)[C@H](CC1CCCCC1)NC(=O)[C@H](Cc1ccn[nH]1)NC(=O)[C@@H](CC(=O)N1CCOCC1)Cc1ccccc1` showed an IC50 against Renin of 3.5 nM.
